{
  "source": "ChEMBL document CHEMBL1157795",
  "about": "“Structure-activity relationship of an ozonide carboxylic acid (OZ78) against Fasciola hepatica” (2010)",
  "key": {"Fasciola hepatica [1]": {"test_system": "Fasciola hepatica", "test": "Antiparasitic activity against Fasciola hepatica infected in rat assessed as reduction in worm burden at 100 mg/kg, po administered as single dose measured after 6 days post treatment", "assay_type": "functional", "design": "scale not given: the % may be the effect or the level left", "procedure,_shortened": "(§1)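 Female Wistar rats (~100 g) infected with ~20 F. hepatica metacercariae each; at 8 weeks post-infection given a single 100 mg/kg oral dose as suspension in 7% (v/v) Tween 80 / 3% (v/v) EtOH. Killed by CO2 on day 6 post-treatment; adult flukes recovered from bile ducts and livers. Mean total worm burden compared with untreated controls; cures scored; Kruskal-Wallis test, 5% level.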"}, "Fasciola hepatica [2]": {"test_system": "Fasciola hepatica", "test": "Antiparasitic activity against Fasciola hepatica infected in rat assessed as induction of cure at 100 mg/kg, po administered as single dose measured after 6 days post", "assay_type": "functional, organism-based", "design": "dose 100 mg/kg", "procedure,_shortened": "as §1"}, "Fasciola hepatica [3]": {"test_system": "Fasciola hepatica", "test": "Antiparasitic activity against Fasciola hepatica infected in rat assessed as reduction in worm burden at 50 mg/kg, po administered as single dose measured after 6 days post treatment", "assay_type": "functional", "design": "scale not given: the % may be the effect or the level left", "procedure,_shortened": "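Female Wistar rats (~100 g), each infected with ~20 F. hepatica metacercariae, dosed orally once at 8 weeks post-infection with 50 mg/kg suspended in 7% (v/v) Tween 80 plus 3% (v/v) EtOH. Day 6 after treatment: CO2 sacrifice, adult flukes counted from bile ducts and liver. Worm burden reduction versus untreated control rats (mean totals); Kruskal-Wallis significance.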"}},
  "note": "Active and inactive are the calls of the source. The calls are words filed in the database; no cut-off is given here.",
  "data": [
    {"compound": "O=C(O)C[C@H]1CC[C@]2(CC1)OO[C@]1(O2)C2CC3CC1C[C@@](F)(C3)C2", "values": [
      {"measurement": "Activity", "setting": "Fasciola hepatica [1]", "result": 80, "unit": "%"}
    ]},
    {"compound": "O=C(O)C[C@H]1CC[C@@]2(CC1)C[C@@]1(OO2)C2CC3CC(C2)CC1C3", "values": [
      {"measurement": "Activity", "setting": "Fasciola hepatica [1]", "result": 7, "unit": "%"},
      {"measurement": "Activity", "setting": "Fasciola hepatica [2]", "result": "inactive"}
    ]},
    {"compound": "CS(=O)(=O)NC(=O)C[C@H]1CC[C@]2(CC1)OO[C@]1(O2)C2CC3CC(C2)CC1C3", "values": [
      {"measurement": "Activity", "setting": "Fasciola hepatica [1]", "result": 100, "unit": "%"},
      {"measurement": "Activity", "setting": "Fasciola hepatica [2]", "result": "Active"}
    ]},
    {"compound": "C[C@H]1[C@H](OC(=O)CCC(=O)O)O[C@@H]2O[C@@]3(C)CC[C@H]4[C@H](C)CC[C@@H]1[C@@]24OO3", "note": "[ARTESUNATE]", "values": [
      {"measurement": "Activity", "setting": "Fasciola hepatica [1]", "result": 30, "unit": "%"}
    ]},
    {"compound": "NNC(=O)C[C@H]1CC[C@]2(CC1)OO[C@]1(O2)C2CC3CC(C2)CC1C3", "values": [
      {"measurement": "Activity", "setting": "Fasciola hepatica [1]", "result": 12, "unit": "%"},
      {"measurement": "Activity", "setting": "Fasciola hepatica [2]", "result": "inactive"}
    ]},
    {"compound": "O=C(O)C[C@@H]1CCC[C@]2(C1)OOC1(O2)C2CC3CC(C2)CC1C3", "note": "(relative stereo)", "values": [
      {"measurement": "Activity", "setting": "Fasciola hepatica [1]", "result": 90, "unit": "%"}
    ]},
    {"compound": "CCOC(=O)C[C@H]1CC[C@]2(CC1)OO[C@]1(O2)C2CC3CC(C2)CC1C3", "values": [
      {"measurement": "Activity", "setting": "Fasciola hepatica [3]", "result": 36, "unit": "%"}
    ]},
    {"compound": "O=C(O)[C@H]1CC[C@]2(CC1)OO[C@]1(O2)C2CC3CC(C2)CC1C3", "values": [
      {"measurement": "Activity", "setting": "Fasciola hepatica [1]", "result": 52, "unit": "%"}
    ]},
    {"compound": "O=C(O)C(=O)NC[C@H]1CC[C@]2(CC1)OO[C@]1(O2)C2CC3CC(C2)CC1C3", "values": [
      {"measurement": "Activity", "setting": "Fasciola hepatica [1]", "result": 14, "unit": "%"},
      {"measurement": "Activity", "setting": "Fasciola hepatica [2]", "result": "inactive"}
    ]},
    {"compound": "O=C(C[C@H]1CC[C@]2(CC1)OO[C@]1(O2)C2CC3CC(C2)CC1C3)N1CCNCC1", "values": [
      {"measurement": "Activity", "setting": "Fasciola hepatica [1]", "result": 0, "unit": "%"},
      {"measurement": "Activity", "setting": "Fasciola hepatica [2]", "result": "inactive"}
    ]},
    {"compound": "O=C(C[C@H]1CC[C@]2(CC1)OO[C@]1(O2)C2CC3CC(C2)CC1C3)NCCS(=O)(=O)[O-].[Na+]", "values": [
      {"measurement": "Activity", "setting": "Fasciola hepatica [1]", "result": 0, "unit": "%"},
      {"measurement": "Activity", "setting": "Fasciola hepatica [2]", "result": "inactive"}
    ]},
    {"compound": "O=C(O)C[C@H]1CC[C@]2(CC1)OO[C@]1(O2)C2CCCC1CCC2", "values": [
      {"measurement": "Activity", "setting": "Fasciola hepatica [1]", "result": 51, "unit": "%"},
      {"measurement": "Activity", "setting": "Fasciola hepatica [2]", "result": "inactive"}
    ]},
    {"compound": "COC(=O)C[C@H]1CC[C@]2(CC1)OO[C@]1(O2)C2CC3CC(C2)CC1C3", "values": [
      {"measurement": "Activity", "setting": "Fasciola hepatica [1]", "result": 99, "unit": "%"}
    ]},
    {"compound": "O=C(O)C[C@H]1CC[C@]2(CC1)OO[C@@]1(CCCCC1)O2", "values": [
      {"measurement": "Activity", "setting": "Fasciola hepatica [1]", "result": 0, "unit": "%"},
      {"measurement": "Activity", "setting": "Fasciola hepatica [2]", "result": "inactive"}
    ]},
    {"compound": "O=C(O)CC[C@H]1CC[C@]2(CC1)OO[C@]1(O2)C2CC3CC(C2)CC1C3", "values": [
      {"measurement": "Activity", "setting": "Fasciola hepatica [1]", "result": 14, "unit": "%"},
      {"measurement": "Activity", "setting": "Fasciola hepatica [2]", "result": "inactive"}
    ]},
    {"compound": "CCOP(=O)([O-])C[C@H]1CC[C@]2(CC1)OO[C@]1(O2)C2CC3CC(C2)CC1C3.[K+]", "values": [
      {"measurement": "Activity", "setting": "Fasciola hepatica [1]", "result": 16, "unit": "%"},
      {"measurement": "Activity", "setting": "Fasciola hepatica [2]", "result": "inactive"}
    ]},
    {"compound": "O=C(O)C[C@H]1CC[C@]2(CC1)OC[C@]1(O2)C2CC3CC(C2)CC1C3", "values": [
      {"measurement": "Activity", "setting": "Fasciola hepatica [1]", "result": 0, "unit": "%"},
      {"measurement": "Activity", "setting": "Fasciola hepatica [2]", "result": "inactive"}
    ]},
    {"compound": "O=C(O)C[C@H]1CC[C@]2(CC1)OO[C@]1(O2)C2CC3CC(C2)CC1C3", "values": [
      {"measurement": "Activity", "setting": "Fasciola hepatica [1]", "result": 100, "unit": "%"},
      {"measurement": "Activity", "setting": "Fasciola hepatica [2]", "result": "Active"}
    ]},
    {"compound": "O=C(O)C[C@H]1CC[C@]2(CC1)OO[C@]1(O2)C2CC3CC1CC(C2)C3F", "note": "(some centres not stated)", "values": [
      {"measurement": "Activity", "setting": "Fasciola hepatica [1]", "result": 76, "unit": "%"}
    ]},
    {"compound": "O=C(O)C(C(=O)O)[C@H]1CC[C@]2(CC1)OO[C@]1(O2)C2CC3CC(C2)CC1C3", "values": [
      {"measurement": "Activity", "setting": "Fasciola hepatica [1]", "result": 0, "unit": "%"},
      {"measurement": "Activity", "setting": "Fasciola hepatica [2]", "result": "inactive"}
    ]},
    {"compound": "O=C(C[C@H]1CC[C@]2(CC1)OO[C@]1(O2)C2CC3CC(C2)CC1C3)NO", "values": [
      {"measurement": "Activity", "setting": "Fasciola hepatica [1]", "result": 34, "unit": "%"},
      {"measurement": "Activity", "setting": "Fasciola hepatica [2]", "result": "inactive"}
    ]},
    {"compound": "O=C([O-])CN1CC[C@]2(CC1)OO[C@]1(O2)C2CC3CC(C2)CC1C3.[Na+]", "values": [
      {"measurement": "Activity", "setting": "Fasciola hepatica [1]", "result": 0, "unit": "%"},
      {"measurement": "Activity", "setting": "Fasciola hepatica [2]", "result": "inactive"}
    ]},
    {"compound": "O=C(O)C[C@H]1CC[C@]2(CC1)OO[C@]1(O2)C2CC3CC1CC(C2)C3(F)F", "values": [
      {"measurement": "Activity", "setting": "Fasciola hepatica [1]", "result": 80, "unit": "%"},
      {"measurement": "Activity", "setting": "Fasciola hepatica [2]", "result": "inactive"}
    ]},
    {"compound": "O=C(O)C[C@H]1CCCC[C@@]12OOC1(O2)C2CC3CC(C2)CC1C3", "note": "(some centres not stated)", "values": [
      {"measurement": "Activity", "setting": "Fasciola hepatica [1]", "result": 46, "unit": "%"},
      {"measurement": "Activity", "setting": "Fasciola hepatica [2]", "result": "inactive"}
    ]},
    {"compound": "O=C(O)CNC(=O)C[C@H]1CC[C@]2(CC1)OO[C@]1(O2)C2CC3CC(C2)CC1C3", "values": [
      {"measurement": "Activity", "setting": "Fasciola hepatica [1]", "result": 86, "unit": "%"}
    ]},
    {"compound": "N=C(N)NC(=O)C[C@H]1CC[C@]2(CC1)OO[C@]1(O2)C2CC3CC(C2)CC1C3", "values": [
      {"measurement": "Activity", "setting": "Fasciola hepatica [1]", "result": 0, "unit": "%"},
      {"measurement": "Activity", "setting": "Fasciola hepatica [2]", "result": "inactive"}
    ]},
    {"compound": "NC(=O)C[C@H]1CC[C@]2(CC1)OO[C@]1(O2)C2CC3CC(C2)CC1C3", "values": [
      {"measurement": "Activity", "setting": "Fasciola hepatica [1]", "result": 7, "unit": "%"},
      {"measurement": "Activity", "setting": "Fasciola hepatica [2]", "result": "inactive"}
    ]},
    {"compound": "O=C(O)C[C@H]1CC[C@@]2(CC1)OO[C@@]1(O2)C2CC3CC(C2)CC1C3", "values": [
      {"measurement": "Activity", "setting": "Fasciola hepatica [1]", "result": 95, "unit": "%"}
    ]}
  ]
}
